Reference: ChEMBL document CHEMBL2440006, “Mastering tricyclic ring systems for desirable functional cannabinoid activity” (Eur J Med Chem, 2013)

Tests used:
Cannabinoid receptor 2 [1] = biological target: T1, Cannabinoid receptor 2 (Homo sapiens, UniProt P34972); assay: Displacement of [3H]-CP55940 from human CB2 receptor expressed in HEK293 cells after 1.5 hrs by microbeta liquid scintillation counting analysis; format: cell-based
Summary of the method: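 Membranes from rat brain homogenate (CB1) or HEK293 cells expressing human CB2. GF/B filtration, then scintillation counting. IC50 by three-parameter logistic fit, Ki by Cheng-Prusoff. Three experiments in triplicate.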

Cannabinoid receptor 1 = Cannabinoid receptor 1 (Rattus norvegicus, UniProt P20272); assay: Displacement of [3H]-CP55940 from CB1 receptor in rat brain homogenate after 1.5 hrs by microbeta liquid scintillation counting analysis; format: tissue-based
Summary of the method: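 Membranes from rat brain homogenate (CB1) or HEK293 cells expressing human CB2. […] GF/B filtration, then scintillation counting. […] IC50 by three-parameter logistic fit, Ki by Cheng-Prusoff. Three experiments in triplicate.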

Cannabinoid receptor 2 [2] = biological target: T1, Cannabinoid receptor 2; assay: Induction of human CB2 receptor internalization expressed in HEK293 cells at 10 uM relative to CP55940; format: cell-based
Summary of the method: (§1)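 Cells stably expressing human CB1 or human CB2 receptors, exposed to test compound alone. […] Mean of two determinations.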

[3] = biological target: Cannabinoid receptor 1 (Homo sapiens) (UniProt P21554); assay: Induction of human CB1 receptor internalization expressed in HEK293 cells at 10 uM relative to CP55940; format: cell-based; summary of the method: as §1
[4] = Selectivity ratio of Ki for rat CB1 receptor to Ki for human CB2 receptor

Sequence of Cannabinoid receptor 1 (Homo sapiens) (P21554 whole entry): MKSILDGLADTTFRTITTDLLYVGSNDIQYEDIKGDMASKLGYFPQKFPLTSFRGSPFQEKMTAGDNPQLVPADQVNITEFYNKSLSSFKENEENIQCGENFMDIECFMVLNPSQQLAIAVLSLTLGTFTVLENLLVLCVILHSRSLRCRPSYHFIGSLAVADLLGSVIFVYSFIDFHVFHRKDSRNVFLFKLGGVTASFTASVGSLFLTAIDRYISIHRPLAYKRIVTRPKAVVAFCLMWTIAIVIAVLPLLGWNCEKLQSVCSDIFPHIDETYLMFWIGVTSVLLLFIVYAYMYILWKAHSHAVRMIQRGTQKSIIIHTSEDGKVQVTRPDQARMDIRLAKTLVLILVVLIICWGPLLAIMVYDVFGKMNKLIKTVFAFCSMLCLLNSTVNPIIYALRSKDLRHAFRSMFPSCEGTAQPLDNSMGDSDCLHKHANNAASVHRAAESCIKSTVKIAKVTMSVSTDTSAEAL
Sequence of Cannabinoid receptor 1 (P20272 whole entry): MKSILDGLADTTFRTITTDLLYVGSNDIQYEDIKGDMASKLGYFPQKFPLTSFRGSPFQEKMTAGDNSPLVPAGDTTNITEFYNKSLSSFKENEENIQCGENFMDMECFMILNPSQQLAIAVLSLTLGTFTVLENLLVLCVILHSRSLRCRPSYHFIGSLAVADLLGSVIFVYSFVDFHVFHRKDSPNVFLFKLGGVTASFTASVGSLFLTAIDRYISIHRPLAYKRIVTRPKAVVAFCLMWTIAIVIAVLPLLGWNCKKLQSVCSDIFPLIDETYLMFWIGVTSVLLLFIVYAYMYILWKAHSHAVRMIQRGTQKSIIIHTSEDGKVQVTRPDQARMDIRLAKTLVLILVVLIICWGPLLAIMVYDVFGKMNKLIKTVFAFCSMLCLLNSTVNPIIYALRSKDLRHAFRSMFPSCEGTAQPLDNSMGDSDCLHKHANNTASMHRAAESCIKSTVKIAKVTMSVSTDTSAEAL
T1 sequence (P34972 whole entry): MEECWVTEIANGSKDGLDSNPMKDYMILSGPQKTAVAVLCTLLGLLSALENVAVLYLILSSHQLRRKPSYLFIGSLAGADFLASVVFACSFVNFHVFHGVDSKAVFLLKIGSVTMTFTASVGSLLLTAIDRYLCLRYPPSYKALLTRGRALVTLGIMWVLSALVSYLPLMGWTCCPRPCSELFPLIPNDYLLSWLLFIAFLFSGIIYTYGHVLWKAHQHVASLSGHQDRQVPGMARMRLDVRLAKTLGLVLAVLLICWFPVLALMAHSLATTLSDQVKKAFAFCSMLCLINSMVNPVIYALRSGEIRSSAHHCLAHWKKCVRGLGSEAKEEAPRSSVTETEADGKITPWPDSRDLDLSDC

CCOC(=O)CCn1c2ccccc2c2cc(C(=O)N3CCS(=O)(=O)CC3)ccc21
Ki (Cannabinoid receptor 2 [1]; hek293): Not Active | Ki (Cannabinoid receptor 1): Not Active

O=C(c1ccc2[nH]c3ccccc3c2c1)N1CCCCC1
Ki (Cannabinoid receptor 2 [1]; hek293): Not Active | Ki (Cannabinoid receptor 1): Not Active

CCCCCn1c2ccccc2c2cc(CN3CCNCC3)ccc21
Ki (Cannabinoid receptor 2 [1]; hek293): Not Active | Ki (Cannabinoid receptor 1): Not Active

O=C(c1ccc2c(c1)c1ccccc1n2Cc1ccncc1)N1CCCCC1
Activity (Cannabinoid receptor 2 [2]): 66.3% | Activity [3]: 74.9% | Ki (Cannabinoid receptor 2 [1]; read-out: Ki): 91 nM | Ki (Cannabinoid receptor 1; read-out: Ki): 393 nM | Ratio Ki [4]: 4.32

COC(=O)CCCn1c2ccccc2c2cc(C(=O)N3CCCCC3)ccc21
Activity (Cannabinoid receptor 2 [2]): 37.3% | Activity [3]: 9.4% | Ki (Cannabinoid receptor 2 [1]; read-out: Ki): 208 nM | Ki (Cannabinoid receptor 1; read-out: Ki): 1850 nM | Ratio Ki [4]: 8.88

CCCCCn1c2ccccc2c2cc(C(=O)NC34CC5CC(CC(C5)C3)C4)ccc21
Ki (Cannabinoid receptor 2 [1]; read-out: Ki): 288 nM | Ki (Cannabinoid receptor 1; read-out: Ki): 1450 nM | Ratio Ki [4]: 5.03

O=C(c1ccc2c(c1)c1ccccc1n2CCN1CCCCC1)N1CCCCC1
Ki (Cannabinoid receptor 2 [1]; hek293): Not Active | Ki (Cannabinoid receptor 1): Not Active

CCCCCn1c2ccccc2c2cc(C(=O)OCC)ncc21
Ki (Cannabinoid receptor 2 [1]; read-out: Ki): 1370 nM | Ki (Cannabinoid receptor 1; read-out: Ki): 1860 nM | Ratio Ki [4]: 1.36

O=C(c1ccc2c(c1)c1ccccc1n2CCCl)N1CCCCC1
Ki (Cannabinoid receptor 2 [1]; read-out: Ki): 519 nM | Ki (Cannabinoid receptor 1; read-out: Ki): 2360 nM | Ratio Ki [4]: 4.55

CCCCCn1c2ccccc2c2cc(C(=O)N3CCCCC3)ncc21
Activity (Cannabinoid receptor 2 [2]): 101% | Activity [3]: 128% | Ki (Cannabinoid receptor 2 [1]; read-out: Ki): 35.3 nM | Ki (Cannabinoid receptor 1; read-out: Ki): 136 nM | Ratio Ki [4]: 3.86

NCCCn1c2ccccc2c2cc(C(=O)N3CCCCC3)ccc21
Ki (Cannabinoid receptor 2 [1]; hek293): Not Active | Ki (Cannabinoid receptor 1): Not Active

O=C(OCCCn1c2ccccc2c2cc(C(=O)N3CCCCC3)ccc21)N1CCS(=O)(=O)CC1
Activity (Cannabinoid receptor 2 [2]): 27.9% | Activity [3]: 65.6% | Ki (Cannabinoid receptor 2 [1]; read-out: Ki): 73 nM | Ki (Cannabinoid receptor 1; read-out: Ki): 2260 nM | Ratio Ki [4]: 30.9

CCCCCn1c2ccccc2c2cc(CN3CCCCC3)ccc21
Activity (Cannabinoid receptor 2 [2]): 79.6% | Activity [3]: -11.1% | Ki (Cannabinoid receptor 2 [1]; read-out: Ki): 370 nM | Ki (Cannabinoid receptor 1; read-out: Ki): 122 nM | Ratio Ki [4]: 0.33

CCCCCn1c2ccccc2c2cc(C(=O)CN3CCCCC3)ccc21
Activity (Cannabinoid receptor 2 [2]): 103% | Activity [3]: -20.4% | Ki (Cannabinoid receptor 2 [1]; read-out: Ki): 1090 nM | Ki (Cannabinoid receptor 1; read-out: Ki): 3330 nM | Ratio Ki [4]: 3.05

CCCCCn1c2ccccc2c2cc(C(=O)N3CC[N+](C)(C)CC3)ccc21.[I-]
Ki (Cannabinoid receptor 2 [1]; hek293): Not Active | Ki (Cannabinoid receptor 1): Not Active

CCCCCn1c2ccccc2c2cc(C(=O)N(CC)CC)ccc21
Activity (Cannabinoid receptor 2 [2]): 53.1% | Activity [3]: 102% | Ki (Cannabinoid receptor 2 [1]; read-out: Ki): 51.8 nM | Ki (Cannabinoid receptor 1; read-out: Ki): 105 nM | Ratio Ki [4]: 2.03

CCCCCn1c2ccccc2c2cc(C(=O)OCc3ccncc3)ccc21
Ki (Cannabinoid receptor 2 [1]; read-out: Ki): 1390 nM | Ki (Cannabinoid receptor 1; read-out: Ki): 108 nM | Ratio Ki [4]: 0.08

CCCCCn1c2ccccc2c2cc(C(=O)NCCc3ccc(Cl)cc3)ccc21
Ki (Cannabinoid receptor 1): Not Active

O=C(c1ccc2c(c1)c1ccccc1n2Cc1cccnc1)N1CCCCC1
Ki (Cannabinoid receptor 2 [1]; read-out: Ki): 600 nM | Ki (Cannabinoid receptor 1; read-out: Ki): 1020 nM | Ratio Ki [4]: 1.71

CCOC(=O)CCn1c2ccccc2c2cc(C(=O)N3CCN(C)CC3)ccc21
Ki (Cannabinoid receptor 2 [1]; read-out: Ki): 3380 nM | Ki (Cannabinoid receptor 1): Not Active

CCCCCCn1c2ccccc2c2cc(C(=O)N3CCCCC3)ccc21
Activity (Cannabinoid receptor 2 [2]): 77% | Activity [3]: 122% | Ki (Cannabinoid receptor 2 [1]; read-out: Ki): 96 nM | Ki (Cannabinoid receptor 1; read-out: Ki): 241 nM | Ratio Ki [4]: 2.51

CCCCCCCn1c2ccccc2c2cc(C(=O)N3CCCCC3)ccc21
Ki (Cannabinoid receptor 2 [1]; read-out: Ki): 827 nM | Ki (Cannabinoid receptor 1; read-out: Ki): 943 nM | Ratio Ki [4]: 1.14

CCOC(=O)CCn1c2ccccc2c2cc(C(=O)N3CCCCC3)ccc21
Ki (Cannabinoid receptor 2 [1]; read-out: Ki): 1310 nM | Ki (Cannabinoid receptor 1; read-out: Ki): 4980 nM | Ratio Ki [4]: 3.79

CC(C)(C)OC(=O)NCCCn1c2ccccc2c2cc(C(=O)N3CCCCC3)ccc21
Ki (Cannabinoid receptor 2 [1]; read-out: Ki): 2690 nM | Ki (Cannabinoid receptor 1): Not Active

O=C(c1ccc2c(c1)c1ccccc1n2Cc1ccccn1)N1CCCCC1
Ki (Cannabinoid receptor 2 [1]; read-out: Ki): 215 nM | Ki (Cannabinoid receptor 1; read-out: Ki): 403 nM | Ratio Ki [4]: 1.87

CCCn1c2ccccc2c2cc(C(=O)N3CCCCC3)ccc21
Ki (Cannabinoid receptor 2 [1]; read-out: Ki): 521 nM | Ki (Cannabinoid receptor 1; read-out: Ki): 600 nM | Ratio Ki [4]: 1.15

CC(C)(C)OC(=O)NCCCn1c2ccccc2c2cc(C(=O)N3CCS(=O)(=O)CC3)ccc21
Ki (Cannabinoid receptor 2 [1]; hek293): Not Active | Ki (Cannabinoid receptor 1): Not Active

CCCCCn1c2ccccc2c2cc(C(=O)N3CCNCC3)ccc21
Ratio Ki [4]: 0.1

CCCCCn1c2ccccc2c2cc(C#N)ccc21
Ki (Cannabinoid receptor 2 [1]; hek293): Not Active | Ki (Cannabinoid receptor 1): Not Active

CCCCCn1c2ccccc2c2cc(C(=O)N3CCS(=O)(=O)CC3)ccc21
Activity (Cannabinoid receptor 2 [2]): 91.5% | Activity [3]: 23.9% | Ki (Cannabinoid receptor 2 [1]; read-out: Ki): 225 nM | Ki (Cannabinoid receptor 1; read-out: Ki): 440 nM | Ratio Ki [4]: 1.96

CN(C)CCCn1c2ccccc2c2cc(C(=O)N3CCCCC3)ccc21
Ki (Cannabinoid receptor 2 [1]; read-out: Ki): 403 nM | Ki (Cannabinoid receptor 1; read-out: Ki): 2390 nM | Ratio Ki [4]: 5.92

CCCCn1c2ccccc2c2cc(C(=O)N3CCCCC3)ccc21
Activity (Cannabinoid receptor 2 [2]): 67.9% | Activity [3]: 84.8% | Ki (Cannabinoid receptor 2 [1]; read-out: Ki): 264 nM | Ki (Cannabinoid receptor 1; read-out: Ki): 63 nM | Ratio Ki [4]: 0.24

CCCCCn1c2ccccc2c2cc(CN3CCN(C)CC3)ccc21
Ki (Cannabinoid receptor 2 [1]; read-out: Ki): 740 nM | Ki (Cannabinoid receptor 1; read-out: Ki): 244 nM | Ratio Ki [4]: 0.33

CCCCCn1c2ccccc2c2cc(C(=O)NN3CCCCC3)ccc21
Ki (Cannabinoid receptor 2 [1]; read-out: Ki): 1610 nM | Ki (Cannabinoid receptor 1): Not Active

CCCCCn1c2ccccc2c2cc(C(=O)NN3CCCCC3)ncc21
Ki (Cannabinoid receptor 2 [1]; read-out: Ki): 171 nM | Ki (Cannabinoid receptor 1; read-out: Ki): 354 nM | Ratio Ki [4]: 2.07

CCCCCn1c2ccccc2c2cc(C(=O)N3CCOCC3)ccc21
Activity (Cannabinoid receptor 2 [2]): 78.7% | Activity [3]: 115% | Ki (Cannabinoid receptor 2 [1]; read-out: Ki): 84.5 nM | Ki (Cannabinoid receptor 1; read-out: Ki): 60 nM | Ratio Ki [4]: 0.71

COCCCn1c2ccccc2c2cc(C(=O)N3CCCCC3)ccc21
Activity (Cannabinoid receptor 2 [2]): 68.1% | Activity [3]: 63.2% | Ki (Cannabinoid receptor 2 [1]; read-out: Ki): 83 nM | Ki (Cannabinoid receptor 1; read-out: Ki): 1440 nM | Ratio Ki [4]: 8.88

CCCCCn1c2ccccc2c2cc(C(=S)N3CCCCC3)ccc21
Activity (Cannabinoid receptor 2 [2]): 63% | Activity [3]: 124% | Ki (Cannabinoid receptor 2 [1]; read-out: Ki): 49.6 nM | Ki (Cannabinoid receptor 1; read-out: Ki): 40.6 nM | Ratio Ki [4]: 0.82

O=C(c1ccc2c(c1)c1ccccc1n2CCCN1CCCCC1)N1CCCCC1
Ki (Cannabinoid receptor 2 [1]; read-out: Ki): 2170 nM | Ki (Cannabinoid receptor 1): Not Active

O=C(c1ccc2c(c1)c1ccccc1n2CCCN1CCS(=O)(=O)CC1)N1CCCCC1
Ki (Cannabinoid receptor 2 [1]; read-out: Ki): 249 nM | Ki (Cannabinoid receptor 1; read-out: Ki): 2380 nM | Ratio Ki [4]: 9.54

O=C(c1ccc2c(c1)c1ccccc1n2CC1CCOCC1)N1CCCCC1
Activity (Cannabinoid receptor 2 [2]): 86.2% | Activity [3]: 142% | Ki (Cannabinoid receptor 2 [1]; read-out: Ki): 20 nM | Ki (Cannabinoid receptor 1; read-out: Ki): 19.5 nM | Ratio Ki [4]: 0.98

CCCCCn1c2ccccc2c2cc(C(=O)CN3CCS(=O)(=O)CC3)ccc21
Ki (Cannabinoid receptor 2 [1]; read-out: Ki): 502 nM | Ki (Cannabinoid receptor 1; read-out: Ki): 675 nM | Ratio Ki [4]: 1.34

CCCCCn1c2ccccc2c2cc(C(=O)NCC3CCNCC3)ccc21
Ki (Cannabinoid receptor 2 [1]; hek293): Not Active | Ki (Cannabinoid receptor 1): Not Active

O=C(c1ccc2c(c1)c1ccccc1n2CCCCl)N1CCCCC1
Activity (Cannabinoid receptor 2 [2]): 111% | Activity [3]: 106% | Ki (Cannabinoid receptor 2 [1]; read-out: Ki): 88 nM | Ki (Cannabinoid receptor 1; read-out: Ki): 124 nM | Ratio Ki [4]: 1.4

CCCCCn1c2ccccc2c2cc(C(=O)CN3CCN(C)CC3)ccc21
Ki (Cannabinoid receptor 2 [1]; read-out: Ki): 398 nM | Ki (Cannabinoid receptor 1; read-out: Ki): 1500 nM | Ratio Ki [4]: 3.78

CCCCCn1c2ccccc2c2cc(C(=O)N3CCN(C)CC3)ccc21
Activity (Cannabinoid receptor 2 [2]): 43.9% | Activity [3]: 84.7% | Ki (Cannabinoid receptor 2 [1]; read-out: Ki): 35.4 nM | Ki (Cannabinoid receptor 1; read-out: Ki): 123 nM | Ratio Ki [4]: 3.47

CCCCCn1c2ccccc2c2cc(C(=O)OCc3ccccn3)ccc21
Ki (Cannabinoid receptor 2 [1]; read-out: Ki): 1930 nM | Ki (Cannabinoid receptor 1; read-out: Ki): 679 nM | Ratio Ki [4]: 0.35
